{
  "source": "paper PMC11661184",
  "about": "(bioRxiv, 2024)",
  "key": {"[1]": {"system": "hTRPA1 expressed in Xenopus laevis oocytes", "assay_type": "cell-based, human"}, "CaM (Calmodulin-agarose)": {"system": "CaM (Calmodulin-agarose)", "experiment": "CaM-agarose pulldown of TRPA1 constructs", "assay_type": "binding", "details": "basal Ca2+; n=3 independent experiments", "how_it_was_run": "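HEK293T cells were transfected with tagged TRPA1 constructs and lysed after 16-24 h in Tris pH 8.0 buffer containing 5 mM DDM and 500 µM EGTA. Free Ca²⁺ was set with CaCl₂, calculated from EGTA constants. 100 µg lysate was incubated with CaM-agarose for 1 h at 4 °C, washed, then eluted with 5 mM EGTA. Detection was by anti-FLAG or anti-MBP immunoblot, with tubulin input control. Enrichment is relative to the maximum within each replicate.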"}, "TurboID-CaM C-lobe": {"system": "TurboID-CaM C-lobe", "experiment": "Proximity biotinylation in HEK293T cells", "assay_type": "cell-based, human", "details": "50 µM biotin 15 min, basal Ca2+; n=4", "how_it_was_run": "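HEK293T cells co-expressed 3xFLAG-TurboID or 3xFLAG-TurboID-CaM C-lobe with 3xFLAG-hTRPA1 variants. About 48 h post-transfection, 50 uM biotin was added to the culture medium. After 15 min, cells were lysed and proteins captured on anti-FLAG resin (1 h, 4 °C), then eluted with 125 µg/ml 3xFLAG peptide. Biotinylated proteins were detected with HRP-streptavidin (1:50,000).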"}, "[2]": {"system": "hTRPA1 expressed in Xenopus laevis oocytes", "experiment": "Two-electrode voltage clamp, Ca2+ potentiation and desensitization", "assay_type": "cell-based, human", "details": "for Slowing of desensitization versus WT hTRPA1, intracellular Ca2+ chelated: 500 µM EGTA-AM 20 min"}},
  "data": [
    {"molecule": "W1103A hTRPA1: hTRPA1 with W1103 mutated to alanine (protein) MKRSLRKMWRPGEKKEPQGVVYEDVPDDTEDFKESLKVVFEGSAYGLQNFNKQKKLKRCDDMDTFFLHYAAAEGQIELMEKITRDSSLEVLHEMDDYGNTPLHCAVEKNQIESVKFLLSRGANPNLRNFNMMAPLHIAVQGMNNEVMKVLLEHRTIDVNLEGENGNTAVIIACTTNNSEALQILLKKGAKPCKSNKWGCFPIHQAAFSGSKECMEIILRFGEEHGYSRQLHINFMNNGKATPLHLAVQNGDLEMIKMCLDNGAQIDPVEKGRCTAIHFAATQGATEIVKLMISSYSGSVDIVNTTDGCHETMLHRASLFDHHELADYLISVGADINKIDSEGRSPLILATASASWNIVNLLLSKGAQVDIKDNFGRNFLHLTVQQPYGLKNLRPEFMQMQQIKELVMDEDNDGCTPLHYACRQGGPGSVNNLLGFNVSIHSKSKDKKSPLHFAASYGRINTCQRLLQDISDTRLLNEGDLHGMTPLHLAAKNGHDKVVQLLLKKGALFLSDHNGWTALHHASMGGYTQTMKVILDTNLKCTDRLDEDGNTALHFAAREGHAKAVALLLSHNADIVLNKQQASFLHLALHNKRKEVVLTIIRSKRWDECLKIFSHNSPGNKCPITEMIEYLPECMKVLLDFCMLHSTEDKSCRDYYIEYNFKYLQCPLEFTKKTPTQDVIYEPLTALNAMVQNNRIELLNHPVCKEYLLMKWLAYGFRAHMMNLGSYCLGLIPMTILVVNIKPGMAFNSTGIINETSDHSEILDTTNSYLIKTCMILVFLSSIFGYCKEAGQIFQQKRNYFMDISNVLEWIIYTTGIIFVLPLFVEIPAHLQWQCGAIAVYFYWMNFLLYLQRFENCGIFIVMLEVILKTLLRSTVVFIFLLLAFGLSFYILLNLQDPFSSPLLSIIQTFSMMLGDINYRESFLEPYLRNELAHPVLSFAQLVSFTIFVPIVLMNLLIGLAVGDIAEVQKHASLKRIAMQVELHTSLEKKLPLWFLRKVDQKSTIVYPNKPRSGGMLFHIFCFLFCTGEIRQEIPNADKSLEMEILKQKYRLKDLTFLLEKQHELIKLIIQKMEIISETEDDDSHCSFQDRFKKEQMEQRNSRANTVLRAVKAKTHHLEP", "values": [
      {"measurement": "AITC sensitivity versus WT hTRPA1", "setting": "[1]; Ca2+-free", "result": "slightly reduced AITC sensitivities"},
      {"measurement": "Gating kinetics and peak current amplitudes", "setting": "[1]; absence of Ca2+, activation and closing at +80 mV, n=8", "result": "not significantly different from WT hTRPA1"},
      {"measurement": "CaM binding at basal Ca2+ concentration", "setting": "CaM (Calmodulin-agarose)", "result": "completely ablated CaM binding"},
      {"measurement": "TRPA1 biotinylation with TurboID-CaM C-lobe", "setting": "TurboID-CaM C-lobe", "result": "loss in biotinylation"},
      {"measurement": "Faster desensitization rate with 10 mM than with 1.8 mM extracellular Ca2+", "setting": "[2]; 250 µM AITC, 125 µM niflumic acid, n=10 or 11", "result": "approximately 3 fold"},
      {"measurement": "Potentiation by extracellular Ca2+", "setting": "[2]; 250 µM AITC, 1.8 mM Ca2+, comparable peak current amplitudes", "result": "rapid potentiation"},
      {"measurement": "Slower desensitization than WT hTRPA1 with 1.8 mM Ca2+", "setting": "[2]; 250 µM AITC, 10 mM extracellular Ca2+, 125 µM niflumic acid", "result": "approximately 4 fold"},
      {"measurement": "Desensitization profile with buffered intracellular Ca2+", "setting": "[2]; 500 µM EGTA-AM 20 min pre-incubation", "result": "delayed desensitization profile compared to WT hTRPA1 channels and a faster desensitization profile than W1103A hTRPA1 channels without intracellular Ca^2+ buffering"},
      {"measurement": "Potentiation kinetics versus WT hTRPA1, buffered intracellular Ca2+", "setting": "[2]; 500 µM EGTA-AM, n=8", "result": "did not exhibit a significant change to potentiation kinetics"},
      {"measurement": "Residual activity after extracellular Ca2+ (of initial activity)", "setting": "[2]; 5 minutes after 1.8 mM extracellular Ca2+, n=10 or 12 oocytes", "result": "10–20%"},
      {"measurement": "Increase in translocated charge versus WT hTRPA1", "setting": "[2]; +80 mV", "result": 10, "unit": "fold"},
      {"measurement": "Slowing of desensitization versus WT hTRPA1, intracellular Ca2+ chelated", "setting": "[2]; +80 mV, 1.8 mM Ca2+, n=8", "result": 10.5, "unit": "fold"},
      {"measurement": "Slowing of potentiation versus WT hTRPA1", "setting": "[2]; +80 mV, 1.8 mM Ca2+", "result": "~ 1.8 fold"},
      {"measurement": "Slowing of desensitization versus WT hTRPA1", "setting": "[2]; +80 mV, 1.8 mM Ca2+, n=10 or 12 oocytes", "result": 20, "unit": "fold"},
      {"measurement": "Increase in translocated charge versus WT hTRPA1", "setting": "[2]; −80 mV", "result": 20, "unit": "fold"},
      {"measurement": "Slowing of desensitization versus WT hTRPA1, intracellular Ca2+ chelated", "setting": "[2]; −80 mV, 1.8 mM Ca2+, n=8", "result": 10.7, "unit": "fold"},
      {"measurement": "Slowing of potentiation versus WT hTRPA1", "setting": "[2]; −80 mV, 1.8 mM Ca2+", "result": "~ 3 fold"},
      {"measurement": "Slowing of desensitization versus WT hTRPA1", "setting": "[2]; −80 mV, 1.8 mM Ca2+, n=10 or 12 oocytes", "result": 15, "unit": "fold"}
    ]}
  ]
}
